One may read the Kd as the constant that tells how readily two partners part at equilibrium. The low end stands for tighter binding, the high end for weaker binding.

The values that follow come from article PMC9728588 (Chemical Science, 2022).

Ends that are not written are not given here.

The target of one data set is CD47 (Homo sapiens, UniProt Q08722). Briefly: SPRi analysis of the binding between RT and CD47.
For the next data set, the system named is red blood cells. As to the kind of experiment: Hemolysis assay. The format is cell-based, mouse. To be noted: 2% (v/v) RBC in PBS, 37 °C, 1 h; absorbance 540 nm; water / PBS controls. A digest of the protocol: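 Red cells were exposed to the test peptide across a concentration range, and separately to peptide–quantum dot co-assemblies (peptide fixed at 1 mg mL−1, QD level varied). Supernatants were scanned by UV-vis spectroscopy to derive hemolysis rates. Means ± s.d., n = 3; one-way ANOVA with Tukey post hoc test.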

Chain of CD47 (Q08722 19-323, species assumed): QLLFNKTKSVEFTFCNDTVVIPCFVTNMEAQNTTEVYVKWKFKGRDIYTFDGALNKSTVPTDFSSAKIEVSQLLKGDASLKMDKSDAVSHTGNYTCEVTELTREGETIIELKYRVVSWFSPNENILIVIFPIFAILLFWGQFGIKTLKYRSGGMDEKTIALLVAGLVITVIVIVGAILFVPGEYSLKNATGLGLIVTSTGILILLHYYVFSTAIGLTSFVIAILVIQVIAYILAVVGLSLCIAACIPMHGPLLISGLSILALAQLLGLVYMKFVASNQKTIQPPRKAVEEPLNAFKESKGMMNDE

On to HFEYWEERHKKLVFF [RT], for which, on CD47, the dissociation constant (Kd) amounted to 318 nM. The hemolytic effect result with red blood cells is given as “almost no hemolytic effect”.
